# mABHD4 FP – ABHD4 (mouse) inhibition, primary FP screen. purified mABHD4, FP-Rh probe fluorescence polarization. inhibition, % at 8.92 µM. actives 0.54% (n = 370,000). AID 720543;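 active = inhibition exceeding the mean over every tested compound plus 3 SD, cut at about 30% in these data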;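 note: 0% = plate median of compound wells and 100% = S159A mutant with DMSO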
# Target sequence (Q8VD66 whole entry, looked up): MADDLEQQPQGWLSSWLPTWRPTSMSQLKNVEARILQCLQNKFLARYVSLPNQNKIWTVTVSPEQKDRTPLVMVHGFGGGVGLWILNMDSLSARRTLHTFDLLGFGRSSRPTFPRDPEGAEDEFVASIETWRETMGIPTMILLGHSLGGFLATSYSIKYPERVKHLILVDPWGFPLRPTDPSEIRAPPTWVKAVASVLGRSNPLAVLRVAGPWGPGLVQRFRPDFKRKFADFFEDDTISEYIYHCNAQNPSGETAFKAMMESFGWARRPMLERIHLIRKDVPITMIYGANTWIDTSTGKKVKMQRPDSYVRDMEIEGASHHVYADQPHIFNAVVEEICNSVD
#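 Test system: mouse ABHD4 enzyme, wild type. Reagent: FP-Rh fluorescent activity-based probe, added after compound pre-incubation. Timing: pre-incubation 45 min, probe exposure 60 min, at 25 °C. Technique: FP readout, ex 525 nm / em 598 nm. Benchmarks: high control S159A mutant with DMSO, low control median of compound wells.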
# SIAE primary – human SIAE inhibition, primary screen; SIAE FP-Rh probe binding, fluorescence polarization; inhibition, % at 9.66 µM; actives 0.69% (n = 370,000);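 active = inhibition above a cutoff: mean of compounds within the control limits plus 3 SD of those, cut at about 17% in these data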;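 note: 0% = plate median of compound wells and 100% = probe without SIAE protein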
# TCR CD3 inh – human TCR-CD3 binding inhibition; inhibition, % at 9.4 µM; actives 0.37% (n = 360,000); AID 651800; TAMRA-labeled TCR probe fluorescence, biochemical; in the data active = inhibition above about 19%;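 note: recombinant mutant TCR 2C K166C tagged with TAMRA read by polarization; 0% = receptor in buffer alone and 100% = receptor with positive control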
# HTRA1 inhibitor – HTRA1 (human) protease inhibition; recombinant HTRA1, FP-rhodamine activity-based probe, fluorescence polarization; inhibition, % at 5.96 µM; actives 0.5% (n = 340,000); AID 504803; in the data active = inhibition above about 36%;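 note: 0% = enzyme with DMSO and 100% = wells lacking enzyme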
# PRMT1 FP inh – blocks human protein arginine methyltransferase 1; recombinant PRMT1, activity-based probe fluorescence polarization; inhibition, % at 2.79 µM; actives 1.3% (n = 370,000);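 active = inhibition above about 21% made by adding two undisclosed values, limit read from the data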
# HTRA1 conf – HTRA1 (human) inhibition, confirmation. recombinant HTRA1, FP-rhodamine activity-based probe, fluorescence polarization. inhibition, % at 5.96 µM. shares compounds with HTRA1 inhibitor. actives 66% (n = 1,600);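 active = mean inhibition over three repeats above a set limit taken from the earlier primary screen, cut at about 37% in these data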;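 note: 0% = HTRA1 with DMSO and 100% = wells lacking HTRA1; inhibitors block probe binding so polarization drops and inhibition rises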
# * marks the source's active call; other numbers are inactive results; / = not tested or not shown. The list is not random: actives were taken first. Their share in the collection is about 2.6%.
SMILES,mABHD4 FP,SIAE primary,TCR CD3 inh,HTRA1 inhibitor,PRMT1 FP inh,HTRA1 conf
O=C(NC(=S)NC1CCSC1=O)c1ccc([N+](=O)[O-])cc1 (stereo not given),2,7,3,6,10,/
COc1cc(/C=N/n2c(-c3ccc4c(c3)NC(=O)CO4)csc2=Nc2cccc(C)c2)ccc1O,21,41*,-6,44*,3,82*
O=C1NC(=S)SC1=Cc1ccccc1Cl,-53,-12,1,-27,20,/
CCc1ccc(S(=O)(=O)/N=C2\C=C(Nc3ccc(O)cc3)C(=O)c3ccccc32)cc1,/,/,/,78*,/,80*
CCC(=O)NC(c1cc(Cl)c2cccnc2c1O)C(C)C (stereo not given),11,3,3,53*,-3,58*
C#CC1(O)C2C=C(OC)C(=O)C1C(c1ccccc1)C2C (stereo not given),0,7,/,/,0,/
COC(=O)[C@]12C[C@H](CC(=O)NCCC(C)C)C(=O)N(Cc3ccco3)C1=C[C@H](COCc1ccccc1)O[C@@H]2C,1,4,/,/,4,/
Cc1nn(-c2ccccc2)c2c1C(c1ccc(O)c(O)c1)N1C(=N2)C(Nc2ccccc2)=Nc2ccccc21 (stereo not given),4,9,1,50*,-6,53*
COc1ccc(NC(=O)CC2Nc3cccc4cccc(c34)NC2=O)cc1 (stereo not given),18,2,3,52*,3,9
COC(=O)c1cc2c(c3c4cc(C)ccc4n(C(=O)c4ccccc4)c13)C(=O)N(Cc1ccccc1)C2,2,-4,0,/,2,/
Cc1ccc(S(=O)(=O)NNC(=O)C(=O)NNS(=O)(=O)c2ccc(C)cc2)cc1,4,2,4,4,1,/
CCC(=O)NC(c1cc(Cl)c2cccnc2c1O)C1CC1 (stereo not given),1,8,6,39*,-1,51*
CCOc1ccc(CNC(=S)N/N=C\c2ccc([N+](=O)[O-])cc2)cc1,-2,3,5,2,1,/
COc1cnc(-c2ccccn2)nc1Oc1ccc(Cl)c2ccccc12,-1,1,4,53*,-6,54*
Cc1[nH]c2c(C)cccc2c1CCNC(=O)c1ccc2c(c1[N+](=O)[O-])C(=O)c1ccccc1C2=O,7,5,5,42*,-4,44*
COc1ccc(/C=N/n2c(-c3n[nH]c4c3CCC4)n[nH]c2=S)c(OC)c1OC,-1,2,9,3,0,/
Cc1cc(C)c2nc(NNC(=O)c3ccc(S(=O)(=O)N4CC(C)CC(C)C4)cc3)sc2c1 (stereo not given),1,0,-8,54*,12,61*
Oc1c(CN2CCCCC2)cc(Br)c2cccnc12,21,12,1,71*,9,72*
Oc1ccc(N=Nc2ccc3c(c2)OCCO3)c2ncccc12,23,14,2,58*,-6,61*
CC(C)N(C(=O)CSc1nnc(-c2cc3ccccc3cc2O)n1Cc1ccco1)C(C)C,3,6,2,-10,0,/
COc1cc(/C=N/NC(=S)NCCc2ccccc2)cc(OC)c1OC,22,9,-2,-28,-5,/
Oc1ccccc1C=NNC(=S)Nc1ccc(F)cc1,9,6,12,45*,-6,46*
O=C(NO)c1cc(OCC(F)(F)F)ccc1OCC(F)(F)F,10,2,-3,10,-3,/
O=C(Nc1ccc(Cc2ccncc2)cc1)c1cccc([N+](=O)[O-])c1,1,1,5,-9,-1,/
CN(C(=O)CCn1nnc(-c2cccs2)n1)C1CCCCC1,0,-5,/,/,-1,/
SMILES,mABHD4 FP,SIAE primary,TCR CD3 inh,HTRA1 inhibitor,PRMT1 FP inh,HTRA1 conf
O=C(C=C(O)c1ccc(Cl)cc1)C(=O)NNC(=O)C(O)(c1ccccc1)c1ccccc1,-8,-12,7,41*,1,36*
C[C@@H]1[C@@H](O)C[C@@]2(C[C@H](O)c3cc(Cl)ccc3O2)O[C@H]1c1ccccc1Cl,-20,5,/,/,1,/
FC(F)(F)c1cnc(NNC(=S)Nc2ccccc2)c(Cl)c1,11,7,-3,47*,-2,30
Cc1ccccc1C(C)NS(=O)(=O)c1ccc2c(c1)OCCO2 (stereo not given),1,-3,3,40*,-1,34
CCOC(=O)C1=C(CS(=O)(=O)c2ccc(F)cc2)NC(=O)NC1c1ccc(O)c(O)c1 (stereo not given),10,5,11,48*,2,52*
Cc1ccccc1CS(=O)(=O)Cc1ccc(C(=O)Nc2ccc(F)cc2F)o1,-3,4,/,/,11,/
CCc1ccccc1N(CC(=O)N1CCCCC1)S(=O)(=O)c1ccccc1,-3,7,5,-10,0,/
O=C(NCCc1nc2ccccc2n1CCOc1ccc2cccnc2c1)C1CCCCC1,1,-5,/,/,0,/
O=C(O)c1cccc(NS(=O)(=O)c2ccc(C3CCCCC3)cc2)c1,/,/,/,-18,/,/
COc1c(O)c(O)c2oc(-c3ccccc3)cc(=O)c2c1OC,8,1,-2,46*,12,60*
CCCCN(Cc1nc2ccccc2c(=O)[nH]1)C(=O)c1nn(C)c(=O)c2ccccc12,0,-2,0,85*,5,0
COc1cc(C2Nc3cccc4cccc(c34)N2)cc(OC)c1O,-2,47*,-1,39*,4,35
NC(=O)CSc1cn(Cc2ccc(F)cc2)c2ccccc12,-13,1,-14,-1,1,/
CC(C)CNC(=O)OCc1cn(Cc2cccc(F)c2F)nn1,2,7,/,/,0,/
Oc1ccc(C23CC4CC(CC(C4)C2)C3)cc1O,18,4,-3,59*,7,81*
O=C(Oc1c(CN2CCOCC2)cc(Cl)c2cccnc12)c1ccccc1F,27,2,-5,41*,6,34
CCCCCCCCCCCCCCCC[n+]1ccc(/C=N/O)cc1,51*,68*,3,61*,6,81*
COc1cc(C(=S)N2CCN(c3ccccc3Cl)CC2)cc(O)c1O,24,2,16,51*,11,84*
Cc1ccc(/C=C/C(=O)c2ccccc(=O)c2O)c(C)c1,28,14,5,53*,17,45*
Oc1ccc(N=Cc2ccc(O)c(O)c2)cc1,/,/,/,57*,/,52*
Cc1cc(C)c(O)c(C(=O)CC2CC(=O)NC(=O)C2)c1,6,10,5,/,0,/
CC(C)(C)NC(=S)Nc1ccc(Nc2ccccc2)cc1,24,2,2,46*,4,7
CCc1cc(=O)oc2cc(C)cc(OC(=O)c3ccco3)c12,1,-3,-6,48*,2,26
Cc1cccc(CSc2nc3c(c(-c4cccs4)c2C#N)CN(C)CC3)c1,6,2,6,-1,0,/

# Screens as filed in PubChem BioAssay.
